Experiments:
NIH3T3 = test: Cytotoxicity on 3T3 fibroblasts (3T3F) murine cell line (O.D.=0.131+/-0.014); type: functional; details: Mus musculus, read-out: TC50 (the source's name)
CEM-SS [1] = test: Concentration which produces a 50% survival of HIV-1 infected cells relative to uninfected control CEM-SS cells (in vitro anti-HIV activity); type: functional, cell-based; details: Homo sapiens
Procedure, shortened: (§1)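 CEM-SS T4 lymphocytes infected with wild-type HIV-1. Protection from virus-induced cell death is scored against an AZT-treated positive control run under identical conditions. […] SI = IC50/EC50.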

CEM-SS [2] = test: Concentration which results in 50% survival of uninfected untreated control CEM-SS cells (cytotoxicity of the compound); type: functional, cell-based; details: Homo sapiens, read-out: IC50 (the source's name)
C8166 = test: Concentration which results in 50% survival of uninfected untreated control C8166 cells (cytotoxicity of the compound); type: functional, cell-based; details: Homo sapiens
Procedure, shortened: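 Toxicity in uninfected C8166 cells by MTT reduction to formazan, read spectrophotometrically.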

[3] = test system: Human immunodeficiency virus 1; test: Concentration which produces a 50% survival of HIV-1 infected cells relative to uninfected control C8166 cells; type: functional, organism-based; details: Human immunodeficiency virus 1, C8166
Daudi = test: Cytotoxicity on Daudi Human(DH) cell line (O.D.=0.129+/-0.018); type: functional; details: read-out: TC50 (the source's name)
Mus musculus = organism: Mus musculus; test: Cytotoxicity on NSO murine cell line (O.D.=0.125+/-0.015); type: functional; details: read-out: TC50 (the source's name)
[4] = molecular target: T1, Human immunodeficiency virus type 1 reverse transcriptase (Human immunodeficiency virus 1, UniProt Q72547); test: Inhibition of HIV-1 Mutant HIV-1 RT enzymes containing the single amino acid substitution […]
[5] = molecular target: Human immunodeficiency virus type 1 reverse transcriptase (Human immunodeficiency virus 1, UniProt Q72547, V106A); test: Inhibition of HIV-1 Mutant HIV-1 RT enzymes containing the single amino acid substitution V106A
[6] = molecular target: Human immunodeficiency virus type 1 reverse transcriptase (Human immunodeficiency virus 1, UniProt Q72547, Y181I); test: Inhibition of HIV-1 Mutant HIV-1 RT enzymes containing the single amino acid substitution Y181I
[7] = molecular target: Human immunodeficiency virus type 1 reverse transcriptase (Human immunodeficiency virus 1, UniProt Q72547, Y188L); test: Inhibition of HIV-1 Mutant HIV-1 RT enzymes containing the single amino acid substitution Y188L
[8] = molecular target: T1, Human immunodeficiency virus type 1 reverse transcriptase; test: Inhibition of HIV-1 wild-type RT
[9] = Selectivity index was determined in C8166 cells; type: functional
Procedure, shortened: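 C8166 CD4+ T-cell line (HTLV-I genome, only tat expressed) acutely infected with lymphocytotropic HIV-1 IIIB. […] Read-out is HIV-p24 antigen in supernatants. AZT positive control was run at the same time. SI = IC50/EC50.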

[10] = Selectivity index was determined in CEM-SS cells; type: functional; procedure, shortened: as §1
[11] = (§2) Cytotoxicity on normal human lymphocytes(HL) (O.D.=0.114+/-0.01); details: read-out: TC50 (the source's name)
[12] = molecular target: Human immunodeficiency virus type 1 reverse transcriptase (Human immunodeficiency virus 1, UniProt Q72547, K103N); test: Inhibition of HIV-1 Mutant HIV-1 RT enzymes containing the single amino acid substitution K103N
[13] = as §2; type: functional; details: read-out: TC50 (the source's name)
[14] = Selectivity index was (IC50/EC50) determined in C8166 cells; type: functional
[15] = Selectivity index (IC50/EC50) was determined in CEM-SS cells; type: functional
Procedure, shortened: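 CEM-SS (T4 lymphocyte) cells infected with wild-type HIV-1 were scored for protection from virus-induced cell death. […] SI = IC50/EC50. An AZT-treated positive control was run in parallel under identical conditions.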

Row | Structure (SMILES) | CC50 (NIH3T3) [µM] | EC50 (CEM-SS [1]) [µM] | CC50 (CEM-SS [2]) [µM] | IC50 (C8166) [µM] | EC50 [3] [µM] | CC50 (Daudi) [µM] | CC50 (Mus musculus) [µM] | Ki [4] [µM] | Ki [5] [µM] | Ki [6] [µM] | Ki [7] [µM] | Ki [8] [µM] | SI [9] | SI [10] | CC50 [11] [µM] | Ki [12] [µM] | CC50 [13] [µM] | SI [14] | SI [15]
1 | O=c1c2cccn2c2c(F)cccc2n1CCNC(=S)Nc1ccc(Br)cn1 | 500 | 0.0019 | > 2 | 21 | 0.2 | 510 | 520 | 0.8 | 0.06 | 0.9 | 0.2 | 0.04 | 105 | >110 | 510 | 0.4 | – | – | –
2 | Fc1cccc2c1nc(OCCNC(=S)Nc1ccc(Br)cn1)c1cccn12 | > 1000 | 0.0029 | > 2 | 125 | 0.02 | > 1000 | > 1000 | 0.15 | 0.029 | 0.3 | 0.7 | 0.058 | – | – | – | 0.35 | > 1000 | 6250 | >690
